Reference: ChEMBL document CHEMBL1773006, “Enone- and chalcone-chloroquinoline hybrid analogues: in silico guided design, synthesis, antiplasmodial activity, in vitro metabolism, and mechanistic studies” (J Med Chem, 2011)
In brackets after ≈: the same amount, converted by molar mass.

How the values were obtained:
[1] = Ratio of compound IC50 to hematin IC50 for inhibition of beta-hematin formation
[2] = Inhibition of Plasmodium falciparum falcipain 2 assessed as benzyloxycarbonyl-Phe-Leu-7-amino-4-methylcoumarin substrate hydrolysis after 30 mins by spectrofluorometry analysis
[3] = Partition coefficient, log D of the compound at pH 3 by HPLC analysis; assay type: physicochemical; settings: octanol/water
Plasmodium falciparum [4] = test: Antiplasmodial activity against chloroquine-sensitive Plasmodium falciparum D10 by FACS-based assay; assay type: functional, organism-based
Plasmodium falciparum [5] = test: Antiplasmodial activity against chloroquine-resistant Plasmodium falciparum Dd2 by FACS-based assay; assay type: functional, organism-based
Plasmodium falciparum [6] = test: Antiplasmodial activity against chloroquine-resistant Plasmodium falciparum W2 by FACS-based assay; assay type: functional, organism-based
Outline: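 W2 parasites kept in continuous culture in standard medium with 10% human serum, synchronized with 5% D-sorbitol at ring stage when needed. Parasite development read by FACS. Final DMSO at most 0.5%. IC50 in µM is the mean of two independent determinations, each run in duplicate.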

Liver microsomes = test: (§1) Half life in human liver microsomes assessed as compound degradation at 1 uM by LC-MS analysis in presence of NADPH and UDPGA; assay type: ADME, Microsome; settings: microsomes, 1 µM
Liver = test: (§2) Half life in mouse liver microsomes assessed as compound degradation at 1 uM by LC-MS analysis in presence of NADPH and UDPGA; assay type: ADME, Microsome; settings: microsomes, 1 µM
[7] = Partition coefficient, log D of the compound at pH 7.4 by HPLC analysis; assay type: physicochemical; settings: octanol/water
[8] = Solubility of the compound in 0.01 M hydrochloric acid at pH 2; assay type: physicochemical
[9] = Solubility of the compound in phosphate buffer at pH 6.5; assay type: physicochemical
Plasmodium falciparum [10] = test: Antiplasmodial activity against chloroquine-sensitive Plasmodium falciparum D10 infected in erythrocytes assessed as inhibition of sorbitol-induced hemolysis after 15 mins; assay type: functional
CHO = test: Cytotoxicity against CHO cells at 100 uM; assay type: cell-based, Cricetulus griseus; settings: chinese hamster
[11] = as §1; assay type: ADME, Microsome; settings: liver microsomes
[12] = as §2; assay type: ADME, Microsome; settings: liver microsomes
[13] = phosphate buffer, read-out: solubility
[14] = 0.01 M hydrochloric acid, read-out: solubility

Compound `CC(=O)/C=C/c1ccc(O)cc1` has a Ratio IC50 [1] of over 5 and an IC50 [2] of over 50 µM.

In the case of `CC(=O)/C=C/c1ccc(O)c(CN2CCN(c3ccnc4cc(Cl)ccc34)CC2)c1`, the logD [3] is reported as 0.8, the IC50 (Plasmodium falciparum [4]) is reported as 1.7 µM and the IC50 (Plasmodium falciparum [5]) is reported as 3.1 µM. The IC50 (Plasmodium falciparum [6]) was 0.7 µM, the t1/2 (Liver microsomes) was 7.5 min and the t1/2 (Liver) was 15 min. For the same compound, the logD [7] was 4.2, the solubility ([8]; buffer) was over 100 µg/mL and the solubility ([9]; buffer) was under 1.6 µg/mL. The Ratio IC50 [1] was 0.5, the IC50 [2] was 29.9 µM and the “inhibition (INH)” value (Plasmodium falciparum [10]) was 11.6%.

In the case of `COc1ccc(C(=O)/C=C/c2cc(CN3CCN(c4ccnc5cc(Cl)ccc45)CC3)c(O)c(OC)c2)c(OC)c1`, the logD [3] is reported as 2.1, the IC50 (Plasmodium falciparum [4]) is reported as 0.5 µM and the IC50 (Plasmodium falciparum [5]) is reported as 0.5 µM. It also gave an IC50 (Plasmodium falciparum [6]) of 0.4 µM, a t1/2 (Liver microsomes) of 37 min and a t1/2 (Liver) of 11.8 min. The logD [7] was 5, the solubility ([8]; buffer) was over 100 µg/mL and the solubility ([9]; buffer) was under 1.6 µg/mL. The Ratio IC50 [1] was 0.3, the IC50 [2] was 9.1 µM and the “inhibition (INH)” value (Plasmodium falciparum [10]) was 3.9%. For the same compound, the Activity (CHO) was “Non-toxic”.

In the case of `COc1cc(/C=C/C(C)=O)ccc1O` [DEHYDROZINGERONE], the IC50 (Plasmodium falciparum [4]) is reported as over 20 µM, the IC50 (Plasmodium falciparum [5]) is reported as over 20 µM and the IC50 (Plasmodium falciparum [6]) is reported as over 10 µM. The “inhibition (INH)” value (Plasmodium falciparum [10]) was 21.1%.

In the case of `CC(C)C[C@H](NC(=O)[C@H]1O[C@@H]1C(=O)O)C(=O)NCCCCN=C(N)N` [E-64], the IC50 [2] is reported as 0.055 µM.

Compound `COc1ccc(C(=O)/C=C/c2ccc(OCCNc3ccnc4cc(Cl)ccc34)c(OC)c2)c(OC)c1` has a logD [3] of 2.8, an IC50 (Plasmodium falciparum [4]) of 0.8 µM and an IC50 (Plasmodium falciparum [5]) of 1.1 µM. It also gave an IC50 (Plasmodium falciparum [6]) of 0.4 µM, a t1/2 (Liver microsomes) of 17.5 min and a t1/2 (Liver) of 12.7 min. For the same compound, the logD [7] was 4.2, the solubility ([8]; buffer) was over 100 µg/mL and the solubility [9, 13] was 3.1 µg/mL (≈ 5.97 µM). It also gave a Ratio IC50 [1] of 0.3 and an IC50 [2] of 22.9 µM.

With `OCCNc1ccnc2cc(Cl)ccc12` the IC50 (Plasmodium falciparum [4]) was 2.6 µM, the IC50 (Plasmodium falciparum [5]) was 1 µM and the IC50 (Plasmodium falciparum [6]) was 0.2 µM. For the same compound, the Ratio IC50 [1] was 4.9, the IC50 [2] was over 50 µM and the “inhibition (INH)” value (Plasmodium falciparum [10]) was 0.9%.

With `COc1cc(/C=C/C(C)=O)cc(CN2CCN(c3ccnc4cc(Cl)ccc34)CC2)c1O` the logD [3] was 0.9, the IC50 (Plasmodium falciparum [4]) was 1 µM and the IC50 (Plasmodium falciparum [5]) was 1.7 µM. For the same compound, the IC50 (Plasmodium falciparum [6]) was 0.5 µM, the t1/2 (Liver) was 14 min and the logD [7] was 3.9. For the same compound, the solubility ([8]; buffer) was over 100 µg/mL, the solubility [9, 13] was 1.6 µg/mL (≈ 3.54 µM) and the Ratio IC50 [1] was 0.5. The IC50 [2] was over 50 µM and the “inhibition (INH)” value (Plasmodium falciparum [10]) was 16.8%.

`CCN(CC)CCCC(C)Nc1ccnc2cc(Cl)ccc12` (stereo not given) [CHLOROQUINE] showed a t1/2 (Liver microsomes) of over 250 min.

`COc1ccc(C(=O)/C=C/c2ccc(O)cc2)c(OC)c1` gave a Ratio IC50 [1] of 1.9 and an IC50 [2] of over 50 µM.

`COc1ccc(C(=O)/C=C/c2ccc(OCCN3CCN(c4ccnc5cc(Cl)ccc45)CC3)c(OC)c2)c(OC)c1` showed a logD [3] of 2.2, an IC50 (Plasmodium falciparum [4]) of 1.2 µM and an IC50 (Plasmodium falciparum [5]) of 0.5 µM. For the same compound, the IC50 (Plasmodium falciparum [6]) was 0.6 µM, the half-life at 1 µM [11] was 11.5 min and the half-life at 1 µM [12] was 9.8 min. For the same compound, the logD [7] was 5.3, the solubility ([8]; buffer) was over 100 µg/mL and the solubility ([9]; buffer) was under 1.6 µg/mL. The Ratio IC50 [1] was 0.2 and the IC50 [2] was 11.7 µM.

Work on `COc1cc(/C=C/C(C)=O)ccc1OCCN1CCN(c2ccnc3cc(Cl)ccc23)CC1` yielded a logD [3] of 1.2, an IC50 (Plasmodium falciparum [4]) of 1.2 µM and an IC50 (Plasmodium falciparum [5]) of 1 µM. The IC50 (Plasmodium falciparum [6]) was 0.5 µM, the half-life at 1 µM [11] was 9.8 min and the half-life at 1 µM [12] was 5.6 min. For the same compound, the logD [7] was 4.2, the solubility ([8]; buffer) was over 100 µg/mL and the solubility [9, 13] was 1.6 µg/mL (≈ 3.43 µM). It also gave a Ratio IC50 [1] of 0.5 and an IC50 [2] of over 50 µM.

With `COc1cc(/C=C/C(C)=O)ccc1OCCNc1ccnc2cc(Cl)ccc12` the logD [3] was 1.8, the IC50 (Plasmodium falciparum [4]) was 1 µM and the IC50 (Plasmodium falciparum [5]) was 1.5 µM. It also gave an IC50 (Plasmodium falciparum [6]) of 0.1 µM, a t1/2 (Liver microsomes) of 10.5 min and a t1/2 (Liver) of 13.4 min. For the same compound, the logD [7] was 3, the solubility [8, 14] was 50 µg/mL (≈ 126 µM) and the solubility [9, 13] was 6.3 µg/mL (≈ 15.9 µM). For the same compound, the Ratio IC50 [1] was 0.6, the IC50 [2] was over 50 µM and the “inhibition (INH)” value (Plasmodium falciparum [10]) was 12.3%.

Compound `OCCN1CCN(c2ccnc3cc(Cl)ccc23)CC1` has an IC50 (Plasmodium falciparum [4]) of 5.2 µM, an IC50 (Plasmodium falciparum [5]) of 3.8 µM and an IC50 (Plasmodium falciparum [6]) of 1 µM. It also gave a Ratio IC50 [1] of 3.9 and an IC50 [2] of over 50 µM.

Compound `COc1cc(/C=C/C(C)=O)ccc1OCc1cn(-c2ccnc3cc(Cl)ccc23)nn1` has a logD [3] of 3.5, a half-life at 1 µM [11] of 7.4 min and a half-life at 1 µM [12] of 6.2 min. It also gave a logD [7] of 3.6, a solubility [8, 14] of 3.1 µg/mL (≈ 7.13 µM) and a solubility [9, 13] of 3.1 µg/mL (≈ 7.13 µM).

In the case of `Clc1ccc2c(N3CCNCC3)ccnc2c1`, the IC50 (Plasmodium falciparum [4]) is reported as 0.7 µM, the IC50 (Plasmodium falciparum [5]) is reported as 0.9 µM and the IC50 (Plasmodium falciparum [6]) is reported as 0.3 µM. The IC50 [2] was over 50 µM and the “inhibition (INH)” value (Plasmodium falciparum [10]) was 5.8%.

`COc1ccc(C(=O)/C=C/c2ccc(O)c(CN3CCN(c4ccnc5cc(Cl)ccc45)CC3)c2)c(OC)c1` showed a logD [3] of 2, an IC50 (Plasmodium falciparum [4]) of 0.6 µM and an IC50 (Plasmodium falciparum [5]) of 0.5 µM. The IC50 (Plasmodium falciparum [6]) was 0.3 µM, the t1/2 (Liver microsomes) was 58.6 min and the t1/2 (Liver) was 45.4 min. For the same compound, the logD [7] was 5.3, the solubility ([8]; buffer) was over 100 µg/mL and the solubility ([9]; buffer) was under 1.6 µg/mL. For the same compound, the Ratio IC50 [1] was 0.2, the IC50 [2] was 10 µM and the Activity (CHO) was “Non-toxic”.

`COc1ccc(C(=O)/C=C/c2ccc(O)c(OC)c2)c(OC)c1` showed an IC50 (Plasmodium falciparum [4]) of 5.3 µM, an IC50 (Plasmodium falciparum [5]) of 7.3 µM and an IC50 (Plasmodium falciparum [6]) of over 10 µM. The Ratio IC50 [1] was over 5, the IC50 [2] was over 50 µM and the “inhibition (INH)” value (Plasmodium falciparum [10]) was 27.9%.

`COc1ccc(C(=O)/C=C/c2ccc(OCc3cn(-c4ccnc5cc(Cl)ccc45)nn3)c(OC)c2)c(OC)c1` showed a logD [3] of 4.3, a t1/2 (Liver microsomes) of 51.1 min and a t1/2 (Liver) of 56.8 min. The logD [7] was 4.3, the solubility ([8]; buffer) was under 1.6 µg/mL and the solubility ([9]; buffer) was under 1.6 µg/mL. The Ratio IC50 [1] was 1.6, the IC50 [2] was 10.8 µM and the “inhibition (INH)” value (Plasmodium falciparum [10]) was 15.4%.
